High-throughput results (PubChem)
XBP1 UPR activ – activators of adaptive XBP1 UPR arm, primary screen, cell-based, CHO-XBP1 luciferase reporter, luminescence, uHTS; IRE1-XBP1 UPR activation; percent of tunicamycin response, DMSO as zero; activation, % at 20 µM; 0.33% of 330,000 active; AID 463104, 2010;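 active = versus positive control, 20 µM dose yields 30% or more activation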;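 also: 100% = tunicamycin at 10 µg/mL and 0% = DMSO only wells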
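Test system: CHO-XBP1 luciferase reporter cells | Buffer or medium: Serum-containing F12 medium, 10% FBS | Schedule: 6 h compound exposure at 37 °C, 5% CO2 | Detection: Steady-Glo luciferase glow luminescence, 10 min after reagent addition | Read-out basis: Activation, % of tunicamycin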
FXN GAA850 act – FXN promoter activators, primary screen, cell-based, luciferase luminescence, HEK293 lucGAA850 | activation, % at 6 µM | 0.56% of 360,000 active | HEK293 lucGAA850 FXN promoter luciferase reporter, 24 h; percent of 10 µM SAHA response;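 active = activation above the average of all compounds screened plus 3 SD, cutoff fixed separately per campaign, cut at about 7.5% in these data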;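 also: 0% = DMSO wells and 100% = 10 µM SAHA wells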
UPR CHOP act – activators of apoptotic CHOP UPR arm, primary screen, cell-based, CHO-CHOP luciferase reporter, luminescence, uHTS. UPR activation; percent of tunicamycin response over DMSO baseline. activation, % at 10 µM. 0.34% of 330,000 active;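 active = at 10 µM dose, activation of 40% or more, normalized to positive control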;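 also: 100% = tunicamycin at 10 µg/mL and 0% = DMSO alone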
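System: CHO-CHOP luciferase reporter cell line | Buffer or medium: F12 medium containing 10% fetal bovine serum | Doses: One dose, 10 µM in 0.5% DMSO | Times: 6 h compound exposure at 37 °C after overnight seeding | Signal: Luciferase luminescence | Read-out: % activation vs tunicamycin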
CHOP inhibitor – inhibitors of CHOP promoter induction, primary screen, cell-based, unfolded protein response, luciferase reporter; CHO-K1 CHOP-promoter luciferase, tunicamycin-induced, 15-18 h; inhibition, % at 10 µM; 3.8% of 220,000 active; AID 2732, 2010;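 active = compounds that reduced the stress-induced luciferase reporter signal by more than about 70% of percent inhibition, limit read from the data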;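 also: 0% = tunicamycin plus vehicle and 100% = wells without tunicamycin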
UPR XBP1 confirm – IRE1-XBP1 UPR arm activators, confirmation, cell-based, CHO-XBP1 luciferase reporter, luminescence, single concentration; shares compounds with XBP1 UPR activ; activation, % at 20 µM; 63% of 1,000 active; AID 485299, 2010;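 active = reporter signal at least 30% of the positive control's activation in two or more of four replicate wells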;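 also: plate controls were DMSO negative control for no effect and tunicamycin 10 µg/mL positive control for full effect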
* = called active by the depositor; · = no result given. The sample as a whole holds a higher share of hits than the screen did.

SMILES	XBP1 UPR activ	FXN GAA850 act	UPR CHOP act	CHOP inhibitor	UPR XBP1 confirm
Cc1cc(NC(=O)CSc2nc3sc4c(c3c(=O)n2C)CCCC4)no1	-1	2	0	30	·
Brc1cc(Br)c2ncnc(N3CCCCC3)c2c1	59*	1	-1	66	41*
CN1CCN(c2ccc(CNC(=O)C3(C)Cc4c(-c5ccc6c(c5)OCO6)ccnc4O3)cc2)CC1 (configuration not stated)	·	-1	·	·	·
COc1ccc(-c2cc(C(F)(F)F)n3nc(C(N)=O)cc3n2)cc1	·	1	·	·	·
CC(C)NC(=O)Nc1ccc2c(c1)C(=O)N([C@@H](C)CO)C[C@@H](C)[C@H](CN(C)Cc1ccccc1)OCCCC[C@H](C)O2	·	-2	·	·	·
CC(C)c1ccc(CNC(=O)C2(C)CCCN2C)cc1 (configuration not stated)	·	1	·	·	·
Cc1noc(C)c1NC(=O)N(C)C[C@@H]1Oc2cc(Br)ccc2S(=O)(=O)N([C@H](C)CO)C[C@@H]1C	·	0	·	·	·
Cc1ccc(-c2cc(C(F)F)n3ncc(C(=O)N4CCc5ccccc54)c3n2)cc1	47*	2	0	6	126*
COc1cc2nc(N3CCN(c4cc(C)ccc4C)CC3)nc(N)c2cc1OC	109*	-1	36	·	62*
O=C(Cc1ccc(Cl)cc1)NN1C(=O)c2ccccc2C1=O	0	3	0	6	·
C=C(C)c1cccc(C(C)(C)NC(=O)NC2CCN(Cc3ccccc3)CC2)c1	-4	-8	-1	·	·
O=C1c2cccc3cc(Br)cc(c23)C(=O)N1Nc1ccc(Br)cc1	40*	1	22	38	33*
COCCNC(=O)C1(C)CCCN(C(=O)c2ccc(F)cc2Cl)C1 (configuration not stated)	·	-1	·	·	·
O=C(COC(=O)CSc1ccc(F)cc1)NCCCc1ccccc1	44*	2	0	·	0
COCCOC(=O)c1c(C)oc2ccc(OC(=O)c3ccc4c(c3)OCO4)cc12	76*	1	8	69	0
CCCn1c(Nc2nc3ccccc3n2C)nc2ccccc21	55*	-1	1	18	57*
COC(=O)c1ccc2c(=O)n(CC3CCCO3)c(SCC(=O)Nc3ccccc3Cl)nc2c1 (configuration not stated)	35*	-1	5	45	7
COc1ccc(OCC(=O)N2CCN(c3nnc(-c4ccc(C)cc4)c4ccccc34)CC2)cc1	-5	0	5	23	·
CCc1sc2nc(SCC(=O)Nc3cc(C)on3)n(-c3cccc(OC)c3)c(=O)c2c1C	40*	-2	19	89*	81*
Cn1nnnc1Sc1ncnc2scc(-c3ccc(Br)cc3)c12	100*	-2	18	·	141*
CC1(C(=O)NS(=O)(=O)C2CC2)CCCN(C(=O)C2(c3ccc(Cl)cc3)CCCC2)C1 (configuration not stated)	·	-1	·	·	·
CCC(=O)Nc1nnc(SCC(=O)c2ccc3c(c2)Cc2ccccc2-3)s1	52*	2	-2	33	29*
Cc1ccc(C2=Nc3ccc(Br)cc3C(c3ccncc3)=NN2)cc1	37*	4	4	31	45*
O=[N+]([O-])c1ccc(O)c2cccnc12	2	1	-2	4	·
O=Cc1cc2ccccc2nc1SCc1ccc(Cl)c(Cl)c1	34*	1	4	-8	39*
CCOC(=O)c1c(NC(=O)/C=C/C(=O)O)sc(C)c1-c1ccc(C(C)(C)C)cc1	47*	-2	19	39	47*
COC(=O)c1cccc(Nc2nc(-c3cccnc3)nc3ccccc23)c1	2	-4	9	17	·
Cn1c(=O)c2cc(NC(=O)Nc3cccnc3)ccc2n1-c1ccc(C(C)(C)C)cc1	·	-4	·	·	·
COc1ccc2c(c1)NC(c1cc(Cl)cc(Cl)c1O)c1cccn1-2 (configuration not stated)	49*	1	6	30	57*
